Measurements as given in ChEMBL document CHEMBL3877303 (J Med Chem, 2017).
Active and inactive are the calls of the source. The calls are words filed in the database; no cut-off is given here.

Key:
[1] = molecular target: T1, Mast/stem cell growth factor receptor Kit (Homo sapiens, UniProt P10721); conditions: GISTT1, 1 uM
[2] = molecular target: T1, Mast/stem cell growth factor receptor Kit; conditions: 1 uM
[3] = molecular target: T1, Mast/stem cell growth factor receptor Kit; conditions: GISTT1, 1 uM; remark: listed apart in the source
[4] = molecular target: T1, Mast/stem cell growth factor receptor Kit; conditions: 1 uM; remark: listed apart in the source
[5] = Cell cycle arrest in human KU812 cells assessed as accumulation at G0/G1 phase at 1 uM after 12 hrs by propidium iodide/RNase staining based flow cytometry; type: functional
Outline: (§1)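 Cells were exposed to serially diluted compound, then fixed in cold 70% ethanol overnight at -20 °C. They were stained with PI/RNase buffer for DNA-content cell-cycle analysis.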

[6] = Cell cycle arrest in human MEG01 cells assessed as accumulation at G0/G1 phase at 1 uM after 24 hrs by propidium iodide/RNase staining based flow cytometry; type: functional; conditions: MEG-01
Outline: as §1

[7] = Cell cycle arrest in human K562 cells assessed as accumulation at G0/G1 phase at 1 uM after 24 hrs by propidium iodide/RNase staining based flow cytometry; type: functional
Outline: as §1

[8] = molecular target: T1, Mast/stem cell growth factor receptor Kit; assay: Inhibition of c-KIT autophosphorylation at Y823 in human GIST882 cells at 0.01 to 3 uM measured after 2 hrs by immunoblotting; type: cell-based
Outline: (§2)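 After an ice-cold PBS wash, cells were lysed in RIPA buffer (50 mM Tris pH 8.0) with protease and phosphatase inhibitors, and protein was quantified by BCA. Lysates were run on SDS-PAGE, transferred to PVDF and blocked in 5% milk/TBST. Phospho- and total proteins were probed by immunoblot with ECL detection; β-actin served as loading control.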

[9] = molecular target: T1, Mast/stem cell growth factor receptor Kit; assay: Inhibition of c-KIT autophosphorylation at Y719 in human GIST882 cells at 0.01 to 3 uM measured after 2 hrs by immunoblotting; type: cell-based
Outline: as §2

BaF3 [10] = assay: Inhibition of BCR/ABL p210 fusion protein T315I mutant (unknown origin) expressed in BAF3 cells assessed as growth inhibition measured after 72 hrs by CellTiter-Glo or CCK8 assay; type: cell-based; conditions: Homo sapiens
Outline: (§3)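 BaF3 lines were made by retroviral transduction with kinase-fusion MSCV vectors packaged in HEK293T cells. Cells were selected with puromycin for 48 h, then selected again without IL-3 so growth depends on the introduced kinase. […] They were seeded at 1 to 2.5×10^4 cells/mL with compound dilutions and incubated 72 h. Viability was read by CellTiter-Glo luminescence or CCK-8 absorbance (450/655 nm), normalized to DMSO control; GI50 was curve-fitted from triplicate tests.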

[11] = molecular target: Tyrosine-protein kinase Lck (Homo sapiens, UniProt P06239); conditions: BaF3
Chain of Tyrosine-protein kinase Lck (P06239 2-509 limits assumed): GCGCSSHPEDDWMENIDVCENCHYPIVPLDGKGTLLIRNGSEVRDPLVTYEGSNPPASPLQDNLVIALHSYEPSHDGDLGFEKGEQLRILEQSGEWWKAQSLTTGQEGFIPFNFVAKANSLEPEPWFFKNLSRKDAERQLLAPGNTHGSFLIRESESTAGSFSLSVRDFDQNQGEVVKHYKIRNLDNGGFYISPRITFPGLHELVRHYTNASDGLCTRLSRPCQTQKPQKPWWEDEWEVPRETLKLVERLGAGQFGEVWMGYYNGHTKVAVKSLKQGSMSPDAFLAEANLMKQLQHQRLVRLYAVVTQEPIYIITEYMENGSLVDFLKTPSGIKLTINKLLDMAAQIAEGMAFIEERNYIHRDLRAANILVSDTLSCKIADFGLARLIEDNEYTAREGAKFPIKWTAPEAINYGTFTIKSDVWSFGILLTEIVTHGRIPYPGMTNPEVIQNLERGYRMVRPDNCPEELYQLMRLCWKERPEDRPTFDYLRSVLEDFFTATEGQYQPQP

MEG-01 = assay: Induction of apoptosis in human MEG01 cells assessed as cleavage of PARP at 0.1 to 3 uM by Western blot analysis; type: functional, cell-based
Outline: (§4)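 Cells were treated with DMSO or serially diluted compound for the indicated periods. They were washed in ice-cold PBS and lysed in RIPA buffer with protease/phosphatase inhibitors, and protein was quantified by BCA. Lysates were resolved by SDS-PAGE, transferred to PVDF and blocked in 5% milk/TBST. Blots were probed for PARP and caspase-3, with β-actin as loading control, and detected by ECL.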

[12] = molecular target: T2, BCR/ABL p210 fusion protein (Homo sapiens, UniProt A1Z199); assay: Inhibition of BCR/ABL p210 fusion protein mediated signaling pathways assessed as reduction in Stat5 phosphorylation at Y694 in human MEG01 cells at 0.01 to 3 uM measured after 2 hrs by immunoblotting; type: cell-based; conditions: MEG-01
T2 sequence (A1Z199 1-97): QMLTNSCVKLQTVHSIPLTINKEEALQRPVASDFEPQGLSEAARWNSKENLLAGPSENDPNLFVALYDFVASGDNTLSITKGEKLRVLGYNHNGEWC
Outline: as §2

[13] = molecular target: T2, BCR/ABL p210 fusion protein; assay: Inhibition of BCR/ABL p210 fusion protein mediated signaling pathways assessed as reduction in CrkL phosphorylation at Y207 in human KU812 cells at 0.01 to 3 uM measured after 2 hrs by immunoblotting; type: cell-based
Outline: as §2

[14] = molecular target: T2, BCR/ABL p210 fusion protein; assay: Inhibition of BCR/ABL p210 fusion protein mediated signaling pathways assessed as reduction in Stat5 phosphorylation at Y694 in human K562 cells at 0.01 to 3 uM measured after 2 hrs by immunoblotting; type: cell-based
Outline: as §2

[15] = molecular target: T2, BCR/ABL p210 fusion protein; assay: Inhibition of BCR/ABL p210 fusion protein mediated signaling pathways assessed as reduction in CrkL phosphorylation at Y207 in human K562 cells at 0.01 to 3 uM measured after 2 hrs by immunoblotting; type: cell-based
Outline: as §2

BaF3 [16] = assay: Inhibition of BCR/ABL p210 fusion protein Y253H mutant (unknown origin) expressed in BAF3 cells assessed as growth inhibition measured after 72 hrs by CellTiter-Glo or CCK8 assay; type: cell-based; conditions: Homo sapiens
Outline: as §3

[17] = system: Mast/stem cell growth factor receptor Kit (Homo sapiens), P10721 [V559D]; assay: Inhibition of Tel-fused c-KIT V559D mutant (unknown origin) expressed in BAF3 cells assessed as growth inhibition measured after 72 hrs by CellTiter-Glo or CCK8 assay; type: cell-based
Chain of Mast/stem cell growth factor receptor Kit (Homo sapiens), P10721 [V559D] (P10721 whole entry V559D, the tested form may be a part): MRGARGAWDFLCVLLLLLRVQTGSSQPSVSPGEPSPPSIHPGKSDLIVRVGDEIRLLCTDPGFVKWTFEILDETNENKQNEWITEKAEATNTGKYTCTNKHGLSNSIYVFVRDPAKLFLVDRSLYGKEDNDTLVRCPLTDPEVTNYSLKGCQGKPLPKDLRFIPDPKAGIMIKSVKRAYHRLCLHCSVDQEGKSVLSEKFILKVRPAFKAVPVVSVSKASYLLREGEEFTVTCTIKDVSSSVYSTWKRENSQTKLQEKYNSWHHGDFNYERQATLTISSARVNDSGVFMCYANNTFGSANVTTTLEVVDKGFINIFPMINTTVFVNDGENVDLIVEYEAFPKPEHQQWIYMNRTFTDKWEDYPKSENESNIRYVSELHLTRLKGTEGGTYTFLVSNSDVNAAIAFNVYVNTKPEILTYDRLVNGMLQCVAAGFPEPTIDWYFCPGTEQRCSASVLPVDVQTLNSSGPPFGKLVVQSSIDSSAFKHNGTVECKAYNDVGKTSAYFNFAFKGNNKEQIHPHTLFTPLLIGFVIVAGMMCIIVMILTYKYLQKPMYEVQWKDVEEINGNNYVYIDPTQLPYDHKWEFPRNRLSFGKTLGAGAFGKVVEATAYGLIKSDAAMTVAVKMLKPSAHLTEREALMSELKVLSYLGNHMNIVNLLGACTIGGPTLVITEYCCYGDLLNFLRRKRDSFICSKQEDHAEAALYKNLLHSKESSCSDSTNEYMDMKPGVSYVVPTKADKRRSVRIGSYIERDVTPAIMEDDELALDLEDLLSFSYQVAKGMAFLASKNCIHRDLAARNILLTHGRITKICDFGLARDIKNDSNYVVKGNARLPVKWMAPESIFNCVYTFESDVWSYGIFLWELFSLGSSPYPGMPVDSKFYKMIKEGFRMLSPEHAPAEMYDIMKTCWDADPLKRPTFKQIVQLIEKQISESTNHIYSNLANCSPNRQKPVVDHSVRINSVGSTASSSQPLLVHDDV
Outline: as §3

[18] = Oral bioavailability in Sprague-Dawley rat at 10 mg/kg; type: ADME, organism-based; conditions: in vivo
Outline: (§5)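 Male Sprague-Dawley rats, 6-8 weeks old, fasted overnight, dosed iv or po. Jugular vein blood (~0.2 mL, heparin) sampled at 1 min to 8 h (iv) or 5 min to 24 h (po). Plasma separated by centrifugation at 2-8 °C and stored at -80 °C before analysis.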

[19] = Mean residence time (0 to t) in Sprague-Dawley rat at 1 mg/kg, iv; type: ADME, organism-based; conditions: in vivo
Outline: as §5

[20] = molecular target: T1, Mast/stem cell growth factor receptor Kit; assay: Inhibition of c-KIT autophosphorylation at Y703 in human GIST882 cells at 0.01 to 3 uM measured after 2 hrs by immunoblotting; type: cell-based
Outline: as §2

[21] = Anticancer activity against human GISTT1 cells xenografted in nu/nu mouse assessed as tumor growth inhibition at 100 mg/kg, po administered daily via oral gavage measured 21 days post compound treatment relative to vehicle-treated control; conditions: 504 h, read-out: GI
BaF3 [22] = assay: Inhibition of BCR/ABL p210 fusion protein F317I mutant (unknown origin) expressed in BAF3 cells assessed as growth inhibition measured after 72 hrs by CellTiter-Glo or CCK8 assay; type: cell-based; conditions: Homo sapiens
Outline: as §3

KU812 cell line = assay: Induction of apoptosis in human KU812 cells assessed as cleavage of PARP at 0.1 to 3 uM by Western blot analysis; type: functional, cell-based
Outline: as §4

[23] = molecular target: Macrophage colony-stimulating factor 1 receptor (Homo sapiens, UniProt P07333); conditions: BaF3
Chain of Macrophage colony-stimulating factor 1 receptor (P07333 whole entry, the tested form may be a part): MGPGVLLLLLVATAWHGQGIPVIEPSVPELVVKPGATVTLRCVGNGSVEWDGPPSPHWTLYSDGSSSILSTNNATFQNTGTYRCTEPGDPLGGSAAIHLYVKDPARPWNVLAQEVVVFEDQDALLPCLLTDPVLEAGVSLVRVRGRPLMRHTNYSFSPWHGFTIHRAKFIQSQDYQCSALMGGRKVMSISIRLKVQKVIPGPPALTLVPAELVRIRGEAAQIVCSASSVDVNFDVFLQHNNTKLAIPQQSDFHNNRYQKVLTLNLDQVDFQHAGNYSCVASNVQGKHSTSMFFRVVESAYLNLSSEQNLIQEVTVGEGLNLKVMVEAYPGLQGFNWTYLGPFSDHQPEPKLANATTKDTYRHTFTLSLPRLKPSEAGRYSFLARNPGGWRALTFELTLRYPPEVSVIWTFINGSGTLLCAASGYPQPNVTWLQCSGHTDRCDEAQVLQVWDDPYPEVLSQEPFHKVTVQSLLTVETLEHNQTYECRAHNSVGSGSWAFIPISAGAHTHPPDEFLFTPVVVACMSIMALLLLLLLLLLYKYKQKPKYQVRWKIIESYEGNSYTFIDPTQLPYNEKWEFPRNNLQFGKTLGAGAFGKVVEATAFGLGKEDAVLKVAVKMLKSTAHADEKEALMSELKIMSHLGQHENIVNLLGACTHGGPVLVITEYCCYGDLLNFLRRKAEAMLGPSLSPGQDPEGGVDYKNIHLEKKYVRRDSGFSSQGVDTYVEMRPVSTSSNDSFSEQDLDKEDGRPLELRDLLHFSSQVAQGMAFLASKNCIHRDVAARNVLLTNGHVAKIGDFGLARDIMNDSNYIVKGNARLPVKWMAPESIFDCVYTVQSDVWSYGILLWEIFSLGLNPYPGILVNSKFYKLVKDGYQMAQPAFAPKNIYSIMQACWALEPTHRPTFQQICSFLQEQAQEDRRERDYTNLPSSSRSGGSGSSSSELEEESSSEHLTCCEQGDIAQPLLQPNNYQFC

BaF3 [24] = assay: Inhibition of BCR/ABL p210 fusion protein H369P mutant (unknown origin) expressed in BAF3 cells assessed as growth inhibition measured after 72 hrs by CellTiter-Glo or CCK8 assay; type: cell-based; conditions: Homo sapiens
Outline: as §3

[25] = molecular target: T1, Mast/stem cell growth factor receptor Kit; conditions: BaF3
[26] = Cell cycle arrest in human KU812 cells assessed as accumulation at G0/G1 phase at 0.3 uM after 12 hrs by propidium iodide/RNase staining based flow cytometry; type: functional
Outline: as §1

T1 sequence (P10721 whole entry): as the sequence (P10721 whole entry V559D, the tested form may be a part) above, with D559V counted along it

Compound: Cc1ccc(NC(=O)c2ccc(CN3CCN(C)CC3)cc2)cc1Nc1nccc(-c2cccnc2)n1 [IMATINIB]
- inhibition [1]: Active
- inhibition [2]: Active
- inhibition [3]: Active
- inhibition [4]: Active
- Activity [5]: Active
- Activity [6]: Active
- Activity [7]: Active

Compound: Cc1ccc(C(=O)N2CCC(Oc3cc(NC(=O)c4ccc(CN5CCN(C)CC5)c(C(F)(F)F)c4)ccc3C)CC2)cn1
- inhibition [8]: Active
- inhibition [9]: Active
- GI50 (BaF3 [10]): > 10 µM
- GI50 [11]: 0.386 µM
- Activity (MEG-01): Active
- inhibition [12]: Active
- inhibition [13]: Active
- inhibition [14]: Active
- inhibition [15]: Active
- GI50 (BaF3 [16]): 1.67 µM
- GI50 [17]: 0.078 µM
- bioavailability [18]: 47.5%
- MRT last [19]: 1.93 h
- inhibition [20]: Active
- inhibition in vivo at 100 mg/kg [21]: 46.5%
- GI50 (BaF3 [22]): 0.49 µM
- Activity (KU812 cell line): Active
- GI50 [23]: 0.162 µM
- GI50 (BaF3 [24]): 0.98 µM
- GI50 [25]: 0.149 µM
- Activity [26]: Active
